Data from ChEMBL document CHEMBL2163272, “Design, synthesis, and preclinical evaluations of novel 4-substituted 1,5-diarylanilines as potent HIV-1 non-nucleoside reverse transcriptase inhibitor (NNRTI) drug candidates” (J Med Chem, 2012).
In brackets after ≈: the same amount, converted by molar mass.

Key:
[1] = test system: Human immunodeficiency virus 1; assay: Antiviral activity against HIV-1 NL4-3 infected in human TZM-bl cells assessed as inhibition of viral replication after 2 days by luciferase reporter gene based luminescence assay; assay type: functional, organism-based; conditions: Human immunodeficiency virus 1, NL4-3, TZM-bl, 48 h
Summary of the method: (§1)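 Single-round infection of TZM-bl cells with 200 TCID50 virus (NL4-3 for wild type) in the presence of graded compound concentrations. Luciferase luminescence was read two days after infection. Run at least in triplicate; mean ± SD reported.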

Liver microsomes [2] = assay: Half life in human liver microsomes at 1 uM; assay type: ADME, Microsome
Summary of the method: (§2)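 Compound at 1 μM final in 0.1 M potassium phosphate pH 7.4 with 0.1 mg/mL human liver microsomes and 5 mM MgCl2, 37 °C. Started with NADPH (1.0 mM final) and quenched with ice-cold ACN at 0, 5, 15, 30, 60 min; duplicate.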

[3] = Aqueous solubility of the compound at pH 2.0 after 4 hrs; assay type: physicochemical; conditions: for solubility: buffer, pH 2, 4 h; for solubility at 4 h: aqueous, pH 2
Caco-2 = assay: Apparent permeability of the compound in human Caco2 cells; assay type: ADME, cell-based
[4] = Aqueous solubility of the compound at pH 7.4 after 4 hrs; assay type: physicochemical; conditions: buffer, pH 7.4, 4 h
[5] = Cytotoxicity against human TZM-bl cells after 4 days by XTT assay; assay type: cell-based; conditions: 96 h
Summary of the method: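 TZM-bl cells (5 × 10^5/mL) exposed to graded compound concentrations at 37 °C for 4 days. XTT (1 mg/mL) with 0.02 μM PMS added, and absorbance at 450 nm read after 4 h.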

[6] = Selectivity index, ratio of CC50 for human TZM-bl cells to EC50 for HIV-1NL4-3; assay type: toxicity, cell-based; conditions: read-out: Ratio CC50/EC50
Liver microsomes [7] = assay: Intrinsic clearance in human liver microsomes at 1 uM; assay type: ADME, Microsome; summary of the method: as §2
[8] = test system: Human immunodeficiency virus 1; assay: Ratio of EC50 for HIV-1 harboring reverse transcriptase K101E mutant to EC50 for wild type HIV-1 NL4-3; assay type: functional
[9] = test system: Human immunodeficiency virus 1; assay: Ratio of EC50 for multidrug-resistant HIV-1 RTMDR to EC50 for wild type HIV-1 NL4-3; assay type: functional
[10] = test system: Human immunodeficiency virus 1; assay: Antiviral activity against HIV-1 harboring reverse transcriptase E138K mutant infected in human TZM-bl cells assessed as inhibition of viral replication after 2 days by luciferase reporter gene based luminescence assay; assay type: functional, organism-based; conditions: Human immunodeficiency virus 1, TZM-bl, 48 h; summary of the method: as §1
[11] = test system: Human immunodeficiency virus 1; assay: Ratio of EC50 for HIV-1 harboring reverse transcriptase E138K mutant to EC50 for wild type HIV-1 NL4-3; assay type: functional
[12] = test system: Human immunodeficiency virus 1; assay: Antiviral activity against HIV-1 harboring reverse transcriptase K101E mutant infected in human TZM-bl cells assessed as inhibition of viral replication after 2 days by luciferase reporter gene based luminescence assay; assay type: functional, organism-based; conditions: Human immunodeficiency virus 1, TZM-bl, 48 h
Summary of the method: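 Single-round infection of TZM-bl cells with 200 TCID50 virus (NL4-3 for wild type) in the presence of graded compound concentrations. Luciferase luminescence was read two days after infection. […] Run at least in triplicate; mean ± SD reported.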

[13] = test system: Human immunodeficiency virus 1; assay: Antiviral activity against multidrug-resistant HIV-1 RTMDR infected in human TZM-bl cells assessed as inhibition of viral replication after 2 days by luciferase reporter gene based luminescence assay; assay type: functional, organism-based; conditions: Human immunodeficiency virus 1, RTMDR, 48 h; summary of the method: as §1

Row | SMILES | EC50 [1] [nM] | t1/2 (Liver microsomes [2]) [min] | solubility [3] [µg/mL] | solubility [4] [µg/mL] | CC50 [5] [nM] | selectivity ratio [6] | intrinsic clearance (CLint) (Liver microsomes [7]) [µL/min/mg] | other results
1 | Cc1cc(/C=C/C#N)cc(C)c1Oc1cc(Nc2ccc(C#N)cc2)c(N)cc1[N+](=O)[O-] | 0.63 | 47.8 | 0.29 (≈ 0.682 µM) | 0.29 (≈ 0.682 µM) | > 24400 |  |  | Papp (Caco-2): < 2 ×10⁻⁶ cm/s
2 | COC(=O)c1cc(N)c(Nc2ccc(C#N)cc2)cc1Oc1c(C)cc(/C=C/C#N)cc1C |  | 283 |  |  | > 22800 | > 8320 | 20 | 
3 | Cc1cc(/C=C/C#N)cc(C)c1Oc1cc(Nc2ccc(C#N)cc2)c(N)cc1C(=O)O |  |  |  |  |  | 65 |  | 
4 | Cc1cc(/C=C/C#N)cc(C)c1Oc1cc(Nc2ccc(C#N)cc2)c(N)cc1C(N)=O |  |  |  |  | > 23600 | > 27100 |  | solubility at 4 h [3]: 2.09 µg/mL (≈ 4.94 µM); Ratio EC50 [8]: 9.5; Ratio EC50 [9]: 2.1; EC50 [10]: 9 nM; Ratio EC50 [11]: 10.3; EC50 [12]: 8.3 nM; EC50 [13]: 1.8 nM
5 | CNC(=O)c1cc(N)c(Nc2ccc(C#N)cc2)cc1Oc1c(C)cc(/C=C/C#N)cc1C |  | 44.8 |  |  | > 9200 | > 1610 | 150 | 
6 | Cc1cc(/C=C/C#N)cc(C)c1Oc1cc(Nc2ccc(C#N)cc2)c(N)cc1CO |  |  |  |  |  | 30800 |  | solubility at 4 h [3]: 20.9 µg/mL (≈ 50.9 µM); Ratio EC50 [8]: 6.4; Ratio EC50 [9]: 0.7; EC50 [10]: 3.9 nM; Ratio EC50 [11]: 7.4; EC50 [12]: 3.4 nM; EC50 [13]: 0.4 nM
7 | Cc1cc(CO)cc(C)c1Oc1cc(Nc2ccc(C#N)cc2)c(N)cc1CO | 10 |  |  |  | 15900 | 1590 |  | 
8 | CNC(=O)c1cc2ncn(-c3ccc(C#N)cc3)c2cc1Oc1c(C)cc(/C=C/C#N)cc1C | > 220 |  |  |  | > 890000 |  |  | 
9 | CNC(=O)c1cc2ncn(-c3ccc(C#N)cc3)c2cc1Oc1c(C)cc(CCC#N)cc1C | > 220 |  |  |  | > 890000 |  |  | 
10 | CC(=O)/C=C/c1cc(C)c(Oc2cc(Nc3ccc(C#N)cc3)c(N)cc2C(F)(F)F)c(C)c1 | 10.9 |  |  |  | > 8600 | > 789 |  | 
11 | CC(=O)CCc1cc(C)c(Oc2cc(Nc3ccc(C#N)cc3)c(N)cc2C(F)(F)F)c(C)c1 | 6.85 |  | 0.28 (≈ 0.599 µM) | 0.16 (≈ 0.342 µM) | 11100 | 1620 |  | 
12 | Cc1cc(C#N)cc(C)c1Oc1cc(Nc2ccc(C#N)cc2)c(N)cc1C(F)(F)F | 3.79 |  | 0.96 (≈ 2.27 µM) | 0.26 (≈ 0.616 µM) | 13300 | 3510 |  | 
13 | Cc1cc(N)cc(C)c1Oc1cc(Nc2ccc(C#N)cc2)c(N)cc1C(F)(F)F | 13.8 |  |  |  | 15800 | 1140 |  | 
14 | Cc1cc(/C=C/C#N)cc(C)c1Oc1cc(Nc2ccc(C#N)cc2)c(N)cc1C(F)(F)F | 9.38 | 45 | 0.42 (≈ 0.937 µM) | 0.24 (≈ 0.535 µM) | 15000 | 1600 | 150 | 
15 | Cc1cc(CCC#N)cc(C)c1Oc1cc(Nc2ccc(C#N)cc2)c(N)cc1C(F)(F)F | 1.13 | 55.7 |  | 0.24 (≈ 0.533 µM) | > 7100 |  | 120 | 
16 | Cc1cc(/C=C/C#N)cc(C)c1Oc1cc(Nc2ccc(C#N)cc2)c(N)cc1S(N)(=O)=O | 93.7 |  |  |  | > 21800 | > 233 |  | 
17 | Cc1cc(CCC#N)cc(C)c1Oc1cc(Nc2ccc(C#N)cc2)c(N)cc1S(N)(=O)=O | 380 |  |  |  | 11100 | 29.2 |  | 
18 | COC(=O)c1cc(N)c(Nc2ccc(C#N)cc2)cc1Oc1c(C)cc(CCC#N)cc1C | 4.32 | 186 | 21.8 (≈ 49.5 µM) | 1.21 (≈ 2.75 µM) | > 22700 | > 5260 | 40 | Ratio EC50 [8]: 3.2; Ratio EC50 [9]: 0.9; EC50 [10]: 7.5 nM; Ratio EC50 [11]: 1.7; EC50 [12]: 14 nM; EC50 [13]: 4.1 nM
19 | Cc1cc(CCC#N)cc(C)c1Oc1cc(Nc2ccc(C#N)cc2)c(N)cc1C(=O)O | 96 |  |  |  | 14300 | 149 |  | 
20 | Cc1cc(CCC#N)cc(C)c1Oc1cc(Nc2ccc(C#N)cc2)c(N)cc1C(N)=O | 1.39 | 42 | 9.11 (≈ 21.4 µM) | 0.06 (≈ 0.141 µM) | > 9400 | > 6760 | 160 | 
21 | CNC(=O)c1cc(N)c(Nc2ccc(C#N)cc2)cc1Oc1c(C)cc(CCC#N)cc1C | 2.73 | 55.7 | 44.7 (≈ 102 µM) | 8.28 (≈ 18.8 µM) | > 9100 | > 3330 | 120 | Ratio EC50 [8]: 5.1; Ratio EC50 [9]: 2.9; EC50 [10]: 10 nM; Ratio EC50 [11]: 3.7; EC50 [12]: 14 nM; EC50 [13]: 8 nM
22 | Cc1cc(CCC#N)cc(C)c1Oc1cc(Nc2ccc(C#N)cc2)c(N)cc1C(=O)NN | 19.1 |  |  |  | > 22700 | > 1190 |  | 
23 | Cc1cc(CCC#N)cc(C)c1Oc1cc(Nc2ccc(C#N)cc2)c(N)cc1CO | 0.39 | 20.9 | 89.8 (≈ 218 µM) | 18.8 (≈ 45.6 µM) | > 23800 | > 61000 | 330 | Ratio EC50 [8]: 8.7; Ratio EC50 [9]: 4.6; EC50 [10]: 2.9 nM; Ratio EC50 [11]: 7.4; EC50 [12]: 3.4 nM; EC50 [13]: 1.8 nM
24 | Cc1cc(CCC#N)cc(C)c1Oc1cc(Nc2ccc(C#N)cc2)c(N)cc1N | 7.3 |  |  |  | > 25000 | > 3420 |  | 
25 | Cc1cc(C#N)cc(C)c1Oc1nc(Nc2ccc(C#N)cc2)nc(N)c1Br [ETRAVIRINE] | 1.51 |  |  |  |  |  |  | 
